Test results reported in ChEMBL document CHEMBL1143019, “Hybrid molecules of estrone: new compounds with potential antibacterial, antifungal, and antiproliferative activities” (2007).
Converted amounts (≈) assume the structure as drawn.

Columns and labels:
[1] = system: Mycobacterium tuberculosis; experiment: Antimicrobial activity against Mycobacterium tuberculosis My 331/88 after 14 days; format: functional; details: 336 h
[2] = system: Mycobacterium tuberculosis; experiment: Antimicrobial activity against Mycobacterium tuberculosis My 331/88 after 21 days; format: functional; details: 504 h
Mycobacterium kansasii [3] = experiment: Antimicrobial activity against Mycobacterium kansasii My 235/80 after 14 days; format: functional; details: 336 h
Procedure, shortened: (§1)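 Run in Šula semisynthetic liquid medium containing bovine serum. Compounds added as DMSO solutions at final concentrations of […]. Each strain was also inoculated onto Löwenstein–Jensen medium to control inoculum sterility and growth.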

Mycobacterium kansasii [4] = experiment: Antimicrobial activity against Mycobacterium kansasii My 235/80 after 21 days; format: functional; details: 504 h; procedure, shortened: as §1
Mycobacterium kansasii [5] = experiment: Antimicrobial activity against Mycobacterium kansasii My 6509/96 after 21 days; format: functional; details: 504 h; procedure, shortened: as §1
Candida albicans [6] = experiment: Antifungal activity against Candida albicans ATCC 44859 after 24 hrs; format: functional; details: ATCC 44859, 24 h
Procedure, shortened: (§2)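 Modified NCCLS M27-A broth microdilution with clinical isolates subcultured on Sabouraud dextrose agar. Suspensions diluted 1:50 in RPMI 1640 to give a final inoculum of 0.5–2.5×10³ CFU/mL for yeasts or 0.5–5×10⁴ CFU/mL for molds. The RPMI had L-glutamine, no bicarbonate, and 0.165 M MOPS to pH 7.0. Twofold dilutions from 250 to 0.49. Plates held at 35 °C, humid, without agitation. MIC is the lowest concentration giving ≥80% inhibition versus drug-free control, read at 24 and 48 h.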

Candida albicans [7] = experiment: Antifungal activity against Candida albicans ATCC 44859 after 48 hrs; format: functional; details: ATCC 44859, 48 h; procedure, shortened: as §2
Candida tropicalis [8] = experiment: Antifungal activity against Candida tropicalis 156 after 24 hrs; format: functional; procedure, shortened: as §2
Candida tropicalis [9] = experiment: Antifungal activity against Candida tropicalis 156 after 48 hrs; format: functional; procedure, shortened: as §2
Pichia kudriavzevii [10] = experiment: Antifungal activity against Candida krusei E28 after 24 hrs; format: functional; procedure, shortened: as §2
Pichia kudriavzevii [11] = experiment: Antifungal activity against Candida krusei E28 after 48 hrs; format: functional; procedure, shortened: as §2
Nakaseomyces glabratus [12] = experiment: Antifungal activity against Candida glabrata 20/I after 24 hrs; format: functional; procedure, shortened: as §2
Nakaseomyces glabratus [13] = experiment: Antifungal activity against Candida glabrata 20/I after 48 hrs; format: functional; procedure, shortened: as §2
Trichosporon beigelii [14] = experiment: Antifungal activity against Trichosporon beigelii 1188 after 24 hrs; format: functional; procedure, shortened: as §2
Trichosporon beigelii [15] = experiment: Antifungal activity against Trichosporon beigelii 1188 after 48 hrs; format: functional; procedure, shortened: as §2
Aspergillus fumigatus [16] = experiment: Antifungal activity against Aspergillus fumigatus 231 after 24 hrs; format: functional; procedure, shortened: as §2
Aspergillus fumigatus [17] = experiment: Antifungal activity against Aspergillus fumigatus 231 after 48 hrs; format: functional; procedure, shortened: as §2
Lichtheimia corymbifera [18] = experiment: Antifungal activity against Absidia corymbifera 272 after 24 hrs; format: functional; procedure, shortened: as §2
Lichtheimia corymbifera [19] = experiment: Antifungal activity against Absidia corymbifera 272 after 48 hrs; format: functional; procedure, shortened: as §2
Trichophyton benhamiae [20] = experiment: Antifungal activity against Trichophyton mentagrophytes 445 after 72 hrs; format: functional, Arthroderma benhamiae
Procedure, shortened: (§3)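 Same modified M27-A microdilution with the mold inoculum of 0.5–5×10⁴ CFU/mL. Medium was RPMI 1640 with L-glutamine, no bicarbonate, and 0.165 M MOPS at pH 7.0. Twofold dilutions from 250 to 0.49. Incubated at 35 °C in a humid atmosphere.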

Trichophyton benhamiae [21] = experiment: Antifungal activity against Trichophyton mentagrophytes 445 after 120 hrs; format: functional, Arthroderma benhamiae; procedure, shortened: as §3
L929 = experiment: Antiproliferative activity against mouse L929 cells after 72 hrs; format: functional; details: L929, 72 h
Procedure, shortened: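 About 10,000 adherent cells per well in RPMI 1640 with 10% heat-inactivated FBS and penicillin/streptomycin, without HEPES. Exposed to 10 concentrations for 72 h at 37 °C in humidified 5% CO₂. Monolayers fixed with glutaraldehyde, stained 15 min with 0.05% methylene blue, and eluted with 0.33 N HCl; OD read at 630 nm. GI50 derived from dose–response curves relative to control.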

K562 = experiment: Antiproliferative activity against human K562 cells after 72 hrs; format: functional; details: K562, 72 h
Procedure, shortened: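 About 10,000 suspension cells per well in RPMI 1640 with 10% heat-inactivated FBS and penicillin/streptomycin, without HEPES. Exposed to 10 concentrations for 72 h at 37 °C in humidified 5% CO₂. Wells diluted 1:50 in CASYTON and counted electronically, each result the mean of three successive counts. GI50 is where the concentration–response curve crosses 50% of control cell count.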

HeLa = experiment: Cytotoxicity against human HeLa cells after 72 hrs; format: functional; details: for CC50: Homo sapiens, HeLa, 72 h
Procedure, shortened: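 About 10,000 cells per well in RPMI 1640 were preincubated 48 h without compound. The 10 test concentrations were then applied onto the monolayers and incubated 72 h at 37 °C in humidified 5% CO₂. Monolayers fixed with glutaraldehyde, stained with 0.05% methylene blue, and eluted with 0.33 N HCl; optical density measured at 630 nm.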

Mycobacterium avium [22] = experiment: Antimicrobial activity against Mycobacterium avium My 330/88 after 14 days; format: functional; details: 336 h
Mycobacterium avium [23] = experiment: Antimicrobial activity against Mycobacterium avium My 330/88 after 21 days; format: functional; details: 504 h
Mycobacterium kansasii [24] = experiment: Antimicrobial activity against Mycobacterium kansasii My 235/80 after 7 days; format: functional; details: 168 h; procedure, shortened: as §1
Mycobacterium kansasii [25] = experiment: Antimicrobial activity against Mycobacterium kansasii My 6509/96 after 7 days; format: functional; details: 168 h; procedure, shortened: as §1
Mycobacterium kansasii [26] = experiment: Antimicrobial activity against Mycobacterium kansasii My 6509/96 after 14 days; format: functional; details: 336 h; procedure, shortened: as §1

Row | SMILES | MIC [1] [µM] | MIC [2] [µM] | MIC (Mycobacterium kansasii [3]) [µM] | MIC (Mycobacterium kansasii [4]) [µM] | MIC (Mycobacterium kansasii [5]) [µM] | MIC (Candida albicans [6]) [µM] | MIC (Candida albicans [7]) [µM] | MIC (Candida tropicalis [8]) [µM] | MIC (Candida tropicalis [9]) [µM] | MIC (Pichia kudriavzevii [10]) [µM] | MIC (Pichia kudriavzevii [11]) [µM] | MIC (Nakaseomyces glabratus [12]) [µM] | MIC (Nakaseomyces glabratus [13]) [µM] | MIC (Trichosporon beigelii [14]) [µM] | MIC (Trichosporon beigelii [15]) [µM] | MIC (Aspergillus fumigatus [16]) [µM] | GI50 (L929) [µg/mL] | GI50 (K562) [µg/mL] | CC10 (HeLa) [µg/mL] | CC50 (HeLa) [µg/mL] | further results
1 | C[C@]12CC[C@@H]3c4ccc(OCCCCCCCSc5nnnn5-c5ccccc5)cc4CC[C@H]3[C@@H]1CCC2=O | > 500 | > 500 | > 500 | > 500 | > 500 | > 250 | > 250 | > 250 | > 250 | > 250 | > 250 | > 250 | > 250 | > 250 | > 250 | 250 (≈ 136 µg/mL) | > 50 | > 50 | 20.3 (≈ 37.3 µM) | > 50 | MIC (Aspergillus fumigatus [17]): > 250 µM; MIC (Lichtheimia corymbifera [18]): > 250 µM; MIC (Lichtheimia corymbifera [19]): > 250 µM; MIC (Trichophyton benhamiae [20]): > 250 µM; MIC (Trichophyton benhamiae [21]): > 250 µM
2 | Sc1nnnn1-c1ccccc1 | > 500 | > 500 | > 500 | > 500 | > 500 |  |  |  |  |  |  |  |  |  |  |  | > 50 | > 50 | 40 (≈ 224 µM) | > 50 | MIC (Mycobacterium avium [22]): > 500 µM; MIC (Mycobacterium avium [23]): > 500 µM; MIC (Mycobacterium kansasii [24]): > 500 µM; MIC (Mycobacterium kansasii [25]): > 500 µM; MIC (Mycobacterium kansasii [26]): > 500 µM
3 | Cc1ccc(-n2nnnc2S)cc1 | 500 (≈ 96.1 µg/mL) | > 500 | > 500 | > 500 | > 500 |  |  |  |  |  |  |  |  |  |  |  | > 50 | 42.8 (≈ 223 µM) | 33 (≈ 172 µM) | > 50 | MIC (Mycobacterium avium [22]): 500 µM (≈ 96.1 µg/mL); MIC (Mycobacterium avium [23]): > 500 µM; MIC (Mycobacterium kansasii [24]): 500 µM (≈ 96.1 µg/mL); MIC (Mycobacterium kansasii [25]): 500 µM (≈ 96.1 µg/mL); MIC (Mycobacterium kansasii [26]): 500 µM (≈ 96.1 µg/mL)
4 | Cc1ccc(-n2nnnc2SCc2ccccc2)cc1 | 32 (≈ 9.04 µg/mL) | 125 (≈ 35.3 µg/mL) | 32 (≈ 9.04 µg/mL) | 250 (≈ 70.6 µg/mL) | 250 (≈ 70.6 µg/mL) | > 250 | > 250 | > 250 | > 250 | > 250 | > 250 | > 250 | > 250 | > 250 | > 250 | 62.5 (≈ 17.6 µg/mL) | 12.5 (≈ 44.3 µM) | 24.3 (≈ 86.1 µM) | 4 (≈ 14.2 µM) | 19.7 (≈ 69.8 µM) | MIC (Mycobacterium avium [22]): 62.5 µM (≈ 17.6 µg/mL); MIC (Mycobacterium kansasii [24]): 16 µM (≈ 4.52 µg/mL); MIC (Mycobacterium kansasii [25]): 16 µM (≈ 4.52 µg/mL); MIC (Mycobacterium kansasii [26]): 32 µM (≈ 9.04 µg/mL); MIC (Aspergillus fumigatus [17]): 250 µM (≈ 70.6 µg/mL); MIC (Lichtheimia corymbifera [18]): > 250 µM; MIC (Lichtheimia corymbifera [19]): > 250 µM; MIC (Trichophyton benhamiae [20]): 31.3 µM (≈ 8.84 µg/mL); MIC (Trichophyton benhamiae [21]): 62.5 µM (≈ 17.6 µg/mL)
5 | Cc1ccc(-n2nnnc2SCCCCCCCOc2ccc3c(c2)CC[C@@H]2[C@@H]3CC[C@]3(C)C(=O)CC[C@@H]23)cc1 | 500 (≈ 279 µg/mL) | > 500 | > 500 | > 500 |  | > 250 | > 250 | > 250 | > 250 | > 250 | > 250 | > 250 | > 250 | > 250 | > 250 | 250 (≈ 140 µg/mL) | > 50 | > 50 | 28.7 (≈ 51.4 µM) | > 50 | MIC (Mycobacterium avium [22]): > 500 µM; MIC (Aspergillus fumigatus [17]): > 250 µM; MIC (Lichtheimia corymbifera [18]): > 250 µM; MIC (Lichtheimia corymbifera [19]): > 250 µM; MIC (Trichophyton benhamiae [20]): > 250 µM; MIC (Trichophyton benhamiae [21]): > 250 µM
6 | OC(Cn1cncn1)(Cn1cncn1)c1ccc(F)cc1F [FLUCONAZOLE] |  |  |  |  |  | 0.8 (≈ 0.245 µg/mL) | 1.6 (≈ 0.49 µg/mL) | 1.6 (≈ 0.49 µg/mL) | > 250 | 52.2 (≈ 16 µg/mL) | 104 (≈ 32 µg/mL) | 13.1 (≈ 4.01 µg/mL) | 52.2 (≈ 16 µg/mL) | 3.3 (≈ 1.01 µg/mL) | 6.5 (≈ 1.99 µg/mL) | > 250 |  |  |  |  | MIC (Aspergillus fumigatus [17]): > 250 µM; MIC (Lichtheimia corymbifera [18]): > 250 µM; MIC (Lichtheimia corymbifera [19]): > 250 µM; MIC (Trichophyton benhamiae [21]): 52.2 µM (≈ 16 µg/mL)
7 | C[C@]12CC[C@@H]3c4ccc(OCCCCCCCSc5nnnn5-c5ccc(Cl)c(Cl)c5)cc4CC[C@H]3[C@@H]1CCC2=O |  | > 500 | > 500 | > 500 | > 500 | > 250 | > 250 | > 250 | > 250 | > 250 | > 250 | > 250 | > 250 | > 250 | > 250 | 250 (≈ 153 µg/mL) | > 50 | > 50 | 50 (≈ 81.5 µM) | > 50 | MIC (Aspergillus fumigatus [17]): > 250 µM; MIC (Lichtheimia corymbifera [18]): > 250 µM; MIC (Lichtheimia corymbifera [19]): > 250 µM; MIC (Trichophyton benhamiae [20]): > 250 µM; MIC (Trichophyton benhamiae [21]): > 250 µM
